Source: PubChem BioAssay
Shown are actives, neighbours in structure and some others; about 1.5% of the full set was active somewhere.
CHRM4 antagonist – CHRM4 antagonism in calcium assay; CHO-hM4 cells, ACh EC80, Fluo-8 calcium fluorescence; inhibition, % at 3 µM; 360,000 tested, 0.73% active; AID 624125;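 active = inhibition above its plate's cutoff, the mean inhibition of sample wells plus 3 SD, cut at about 27% in these data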;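 note: 0% = acetylcholine EC80 with DMSO and 100% = DMSO without agonist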
Target sequence (P08173 whole entry, looked up): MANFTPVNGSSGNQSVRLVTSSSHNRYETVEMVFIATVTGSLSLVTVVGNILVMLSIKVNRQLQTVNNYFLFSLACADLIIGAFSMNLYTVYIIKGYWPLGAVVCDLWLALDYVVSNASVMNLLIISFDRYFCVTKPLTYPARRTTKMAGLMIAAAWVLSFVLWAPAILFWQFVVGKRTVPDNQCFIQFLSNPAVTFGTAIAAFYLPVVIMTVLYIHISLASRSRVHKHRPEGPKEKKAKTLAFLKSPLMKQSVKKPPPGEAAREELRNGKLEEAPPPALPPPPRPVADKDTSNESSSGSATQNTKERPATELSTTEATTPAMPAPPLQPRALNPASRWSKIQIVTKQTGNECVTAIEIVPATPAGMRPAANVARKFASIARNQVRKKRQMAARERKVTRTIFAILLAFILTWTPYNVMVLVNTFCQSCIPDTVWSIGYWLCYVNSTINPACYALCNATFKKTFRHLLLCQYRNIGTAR
M4 PAM – positive allosteric modulators of human muscarinic M4 receptor; P08173; CHO-K1 hM4/Gqi5, Fluo-8 calcium fluorescence, ACh EC20; 0% = ACh EC20, 100% = maximal ACh; activation, % at 3 µM; 360,000 tested, 0.4% active; AID 624126;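 active = activation above its plate's cutoff, the mean activation of sample wells plus 3 SD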
M4 ag – CHRM4 agonism in calcium assay; P08173; CHO-K1 hM4/Gqi5, Fluo-8 calcium fluorescence; vehicle 0%, full acetylcholine response 100%; activation, % at 3 µM; 360,000 tested, 0.14% active; AID 624127;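 active = activation above the run mean over all test wells plus 3 SD, cut at about 32% in these data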;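 note: peak over basal fluorescence ratio per well then scaled between controls; 0% = DMSO wells and 100% = acetylcholine at EC100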
OXTR agonist – agonists of human oxytocin receptor. CHO-OTR cells, Fluo-8 calcium fluorescence; normalized: DMSO 0%, oxytocin 100%. AID 2435. 320,000 tested, 0.32% active. activation, % at 3 µM;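 active = activation above the mean of all tested compounds plus 3 SD, cutoff set per screening run, cut at about 20% in these data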;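 note: peak over basal fluorescence ratio from a 100 s FLIPR kinetic read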
V1aR counter – activates human V1a receptor in oxytocin agonist counter-screen | P37288 | CHO-V1R cells, Fluo-8 calcium fluorescence, agonist mode; 0% DMSO, 100% 3 nM vasopressin | activation, % at 3 µM | 320,000 tested, 0.25% active | AID 2797;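 active = activation above the mean activation of all tested compounds plus 3 SD, per screening run, cut at about 20% in these data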;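 note: signal is peak over basal fluorescence ratio across a 100 second FLIPR read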
OXTR potentiator – potentiators of human oxytocin receptor; 320,000 tested, 0.061% active; P30559; activation, % at 3 µM; CHO-OTR cells, Fluo-8 calcium fluorescence, potentiator mode; 0% = oxytocin EC15, 100% = EC100;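 active = activation above that plate's cutoff, the mean activation of tested compounds plus 3 SD, cut at about 6.6% in these data, passing the limit was not always enough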;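 note: 100% uses oxytocin at 75 nM as the full agonist control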
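Material: human OTR in CHO cells. Compound: 3.0 µM, one dose. Timing: compound 6 min at room temperature before oxytocin, 100 s read. Evaluation: % activation of max/min ratio relative to oxytocin controls. Replication: single well per compound, singlicate. Signal: Fluo-8 calcium dye fluorescence.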
* hit, by the source's call; · = no result shown.

SMILES	CHRM4 antagonist	M4 PAM	M4 ag	OXTR agonist	V1aR counter	OXTR potentiator
O=P(CCCCCCCCCP(=O)(c1ccccc1)c1ccccc1)(c1ccccc1)c1ccccc1	21	-17	13	20*	24*	-21
C(=C\c1ccccc1)/CN1CCN(C(c2cccs2)c2nnnn2-c2ccc3c(c2)OCCO3)CC1 (stereo unspecified)	29*	-16	4	·	·	·
O=C(Cn1c(C(F)(F)F)nc2ccccc21)NCCCN1CCOCC1	0	3	1	0	0	-1
C(=Cc1c[nH]c2ccccc12)c1nccc2ccccc12	-6	2	4	·	·	·
O=C(NC(c1ccc(-c2ccccc2)cc1)c1cnccn1)C1CCN(CCCOc2ccccc2)CC1 (stereo unspecified)	4	-14	36*	·	·	·
CC(CNS(=O)(=O)c1ccc2c(c1)CC(=O)N2C)c1ccccc1 (stereo unspecified)	5	-8	1	2	0	-17
Cc1nc2ccccc2c(=O)n1NC(=O)c1cccc(Cl)c1	28*	-11	15	1	0	-10
Cc1nnc(C)n1/N=C/c1c(O)ccc2ccccc12	-10	1	3	1	2	-4
CCNc1ccc2noc3c2c1C(=O)c1ccccc1-3	24	-22	46*	110*	78*	-11
CC(=O)Nc1ccc(S(=O)(=O)Nc2nc(C)nc3sc(C)c(C)c23)cc1	-12	21*	-1	-1	0	-2
O=S(=O)(c1ccc2nc(N3CCN(c4ccc(F)cc4)CC3)ccc2c1)N1CCCCC1	1	-8	15	0	0	-7
CCc1noc(C)c1C(=O)N1CCN(S(=O)(=O)c2ccccc2C(F)(F)F)CC1	4	3	0	-1	0	0
CC(=NNc1nc2ccccc2o1)c1cc2ccccc2cn1	33*	0	11	·	·	·
O=C(Cc1ccc(F)cc1)Nc1ccc(Cl)cn1	17	15*	5	-3	0	2
Cc1cc(C)nc(/N=C(\N)Nc2ccc(SC(F)F)cc2)n1	55*	-64	96*	32*	28*	-10
C(=C\c1ccccc1)/CN1CCN(C(c2nnnn2Cc2ccccc2)C2CC2)CC1 (stereo unspecified)	5	-13	8	·	·	·
O=C(Nc1ccc(NC(=O)c2ccco2)nc1)c1cccnc1	-9	21*	4	1	1	-5
C=CCC(=O)NC1CCCc2c1cnn2-c1cc(F)cc(F)c1 (stereo unspecified)	-4	1	1	0	1	-3
CCCCCCCCCCCCCCCC[n+]1ccccc1	45*	-16	0	·	·	·
C=CCN(CC=C)Cc1cc(=O)oc2cc(C)c(Cl)cc12	-3	0	-3	·	·	·
COc1cc(C(=O)C(=O)N2CCN(c3ccccc3)CC2)cc2ccccc12	-18	4	5	·	·	·
O=S(=O)(Nc1cc(S(=O)(=O)N2CCOCC2)ccc1Cl)c1ccccc1	7	2	1	2	2	0
CC(=O)c1cccc(CN2CCCC(C(=O)Nc3ccc(-c4ccco4)cc3)C2)c1 (stereo unspecified)	4	-11	2	2	4	-6
Cc1onc(-c2c(F)cccc2Cl)c1C(=O)Nc1ccc(S(=O)(=O)N2CCOCC2)cc1	-2	0	4	5	2	0
Nc1nonc1-n1nnc(C(=O)N/N=C/c2cccs2)c1-c1ccc2c(c1)OCO2	-11	-4	69*	35*	52*	-12
SMILES	CHRM4 antagonist	M4 PAM	M4 ag	OXTR agonist	V1aR counter	OXTR potentiator
CCCCCCCCC[n+]1cccc2c3ccccc3ccc21	70*	-22	3	3	2	-11
COCCN(C(=O)c1ccc(C)c(S(=O)(=O)N2CCOCC2)c1)c1c(N)n(CC(C)C)c(=O)[nH]c1=O	0	-3	0	·	·	·
CCC(NC(=S)NCc1ccc(F)cc1)c1ccc(C(C)C)cc1 (stereo unspecified)	82*	-16	9	5	11	-16
c1ccc(-c2noc(-c3cccc4ccccc34)n2)cc1	-10	16*	0	-1	0	3
CCOC(=O)C1=C(C)c2ccccc2N(S(=O)(=O)C(F)(F)F)C1C(=O)OCC (stereo unspecified)	19	1	-2	·	·	·
CCN1CCN(CC(=O)Nc2ccc3c(c2)OCO3)C(=O)C1=O	-36	6	2	0	1	-2
COc1ccc(CCC(C)N2CCC(Oc3ccc(C(=O)N4CCCC4)cc3)CC2)cc1 (stereo unspecified)	42*	-15	4	1	0	-1
CCCCc1ccc(/C(C)=N/NC(=O)C2CCCC2)cc1	-11	7	0	-1	1	-9
Cc1ccc(SC(=O)c2c([N+](=O)[O-])c(C)nn2C)cc1	57*	-15	-1	-2	-1	-7
CC(=O)Nc1ccc(C(=O)Nc2cc(C)on2)cc1	28*	-13	-1	2	0	-4
COC(=O)c1ccc(COc2ccc(-c3nn[nH]n3)cc2)cc1	7	-3	2	2	2	-6
N#Cc1ccc(OCC(=O)OCC(=O)N2CCc3ccccc32)cc1	-4	9	1	·	·	·
Cc1cc(C)n2nc(C(=O)N/N=C/c3ccc(Cl)cc3)nc2n1	-7	5	1	0	0	-4
CCCNC(=O)c1nnsc1S(=O)(=O)c1ccc(Cl)cc1	65*	-12	2	·	·	·
Cc1ccc(-c2csc(Nc3ccccn3)n2)cc1	-14	14*	-1	-2	0	-7
Cc1ccc(C2(c3ccc(C)cc3)CC2C(=O)NC(C)C)cc1 (stereo unspecified)	-17	11	-1	·	·	·
